The source made the active and inactive calls.

We go through 3 molecules from ChEMBL document CHEMBL1157270, “Physalins from Witheringia solanacea as modulators of the NF-kappaB cascade” (J Nat Prod, 2006).

In test [1] the test system is HeLa. In words: Cytotoxicity against human HeLa cells at 100 uM. In kind it is functional, cell-based.
For test [2], the system named is HeLa. In words: Cytotoxicity against human HeLa cells after 7 hrs. In kind it is functional, cell-based. The method in brief: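 HeLa cells stably carrying an IL-6 promoter–luciferase reporter, exposed to compound with PMA (50 ng/mL final) for 7 h. Toxicity judged visually at 40× magnification from changes in cell morphology.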
The test system of test [3] is Jurkat. The experiment in a line: Induction of apoptosis in human Jurkat T cells assessed as sub-G0/G1 fraction at 1 uM after 24 hrs by flow cytometry. In kind it is functional. The method in brief:
(§1)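 Jurkat cells (10^6) grown in RPMI 1640 with 10% heat-inactivated FBS, 2 mM glutamine, penicillin and streptomycin, then treated 6 or 24 h. Cells fixed in 70% ethanol for 24 h at 4 °C, washed in PBS with 4% glucose, treated with RNase A (50 U/mL) and stained with PI (20 µg/mL) for 1 h at room temperature. Subdiploid (sub-G0/G1) percentage measured by flow cytometry.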
A general note: Flow cytometry measures light scatter and fluorescence of single cells or particles in a stream.

Test [4] relates to HeLa. The experiment in a line: Inhibition of PMA-induced NF-kappaB activation in human HeLa cells at 16 uM after 7 hrs by IL6/luciferase reporter gene assay. The class given is cell-based. The method in brief: (§2)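 HeLa cells stably transfected with an IL-6 promoter–luciferase reporter, stimulated with PMA (50 ng/mL final) for 7 h in the presence of compound. Luminescence given as % of RLU of the PMA-stimulated control, mean of three experiments. Active if ≥30% of positive control. Unstimulated cells served as negative control.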
Background: In a reporter assay the amount or activity of a reporter protein is the signal.

Test [5] relates to HeLa. In words: Inhibition of PMA-induced NF-kappaB activation in human HeLa cells at 8 uM after 7 hrs by IL6/luciferase reporter gene assay. In kind it is cell-based. The essentials: as §2
For test [6], the system named is Jurkat. The experiment in a line: Induction of apoptosis in human Jurkat T cells assessed as sub-G0/G1 fraction at 10 uM after 24 hrs by flow cytometry. In kind it is functional. The essentials: as §1
Test [7] deals with Jurkat. The experiment in a line: Induction of apoptosis in human Jurkat T cells assessed as sub-G0/G1 fraction at 20 uM after 6 hrs by flow cytometry. The class given is functional. The essentials:
as §1

The subject of test [8] is Jurkat. The experiment in a line: Induction of apoptosis in human Jurkat T cells assessed as sub-G0/G1 fraction at 20 uM after 24 hrs by flow cytometry. In kind it is functional. The method in brief: as §1
Test [9] has as its system HeLa. The experiment in a line: Cytotoxicity against human HeLa cells after 72 hrs by MTT assay. In kind it is functional, cell-based. The method in brief:
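HeLa cells exposed to compound for 72 h, then incubated 2 h at 37 °C with 0.5 mg/mL MTT. Formazan dissolved in 90% 2-propanol with DMSO. IC50 read from the concentration–response.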

Test [10] deals with Jurkat. The experiment in a line: Induction of apoptosis in human Jurkat T cells assessed as sub-G0/G1 fraction at 1 uM after 6 hrs by flow cytometry. In kind it is functional. The essentials: as §1
The subject of test [11] is Jurkat. The experiment in a line: Induction of apoptosis in human Jurkat T cells assessed as sub-G0/G1 fraction at 10 uM after 6 hrs by flow cytometry. The class given is functional. The essentials: as §1
For test [12], the system named is HeLa. In words: Cytotoxicity against human HeLa cells at 100 ug/mL.
For test [13], the system named is HeLa. In words: Inhibition of PMA-induced NF-kappaB activation in human HeLa cells at 4 uM after 7 hrs by IL6/luciferase reporter gene assay relative to untreated control. In kind it is cell-based. Also noted: scale not given: the % may be the effect or the level left. The method in brief:
as §2

Test [14] is filed under the species Homo sapiens. The experiment in a line: Inhibition of NF-kappaB activation in human HeLa-Tet-On cells assessed as inhibition of doxycyclin-induced HIV1-LTR transactivation at 5 uM after 6 hrs by luciferase reporter gene assay. In kind it is cell-based. The essentials:
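HeLa-Tet-On-Luc cells seeded at 5 × 10^5 cells/mL the day before, then stimulated with doxycycline (2 µg/mL) with or without compound for 6 h. Cells washed in PBS and lysed, and luciferase activity measured.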

Test [15] relates to Jurkat. In words: Inhibition of TNF-alpha-induced NF-kappaB activation in human Jurkat 5.1 cells preincubated for 30 mins measured after 6 hrs by HIV1-LTR luciferase assay. In kind it is cell-based. The essentials:
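5.1 cells preincubated with compound (5, 10, 20 µM) for 30 min, then stimulated with TNF (2 ng/mL) for 6 h. Lysis in Tris phosphate pH 7.8 buffer with Triton X-100. Luciferase read after subtracting lysis-buffer background and normalised to Bradford protein (RLU/µg). Result expressed as fold induction, mean of three experiments.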

Test [16] has as its system HeLa. In words: Inhibition of PMA-induced NF-kappaB activation in human HeLa cells at 2 uM after 7 hrs by IL6/luciferase reporter gene assay relative to untreated control. In kind it is cell-based. On the set-up: scale not given: the % may be the effect or the level left. The essentials: as §2

With `C[C@@]12C[C@H]3OC(=O)[C@@H]1CO[C@@]14O[C@]5([C@H]2C1=O)[C@@](O)(CC[C@H]1[C@H]4C[C@@H](O)[C@@]2(O)CC=CC(=O)[C@]12C)C(=O)O[C@@]35C`, in [1], the Activity result is “Not toxic”.

For orientation: IC50 means the concentration that gives 50% inhibition. For `C[C@]12C(=O)C=CCC1=CC[C@@H]1[C@@H]2CC[C@]2(O)C(=O)O[C@@]3(C)[C@H]4C[C@]5(C)[C@@H](CO[C@@]16O[C@@]32[C@H]5C6=O)C(=O)O4` [PHYSALIN B], the Activity entry in test [2] was “Not toxic”; in [3] it was 6.27%; in test [6] it was 49.7%; in test [7], 2.08%; in [8], 50%; in test [10], 1.83%. The Activity in test [11] is 2.08%; in test [12], “Toxic”. The outcome in test [4] and in test [5] was Active. Moreover, the IC50 in [9] came out at 2 µM.

For `C[C@@]12C[C@H]3OC(=O)[C@@H]1CO[C@]14O[C@]5([C@H]2C1=O)[C@@](O)(CC[C@H]1[C@H]4C[C@H]2O[C@]24CC=CC(=O)[C@]14C)C(=O)O[C@@]35C` [PHYSALIN F], the Activity entry was “Not toxic” in test [2]; 7% in test [13]; 50.2% in test [3]; 58.2% in test [6]; 1.64% in test [7]; “Dose-dependent effect” in test [15]. Further, the Activity in test [8] was 64.6%; in test [16], 20%; in [10], 2.71%; in test [11] it was 2.07%; in test [1] it was “Toxic”. Besides, the result in [4] and in test [5] was Active. Besides, in [14], the outcome was inactive. The molecule further yielded an IC50 in [9] of 2 µM.
